Laboratory results published in ChEMBL document CHEMBL1157464, “1-[(3-Aryloxy-3-aryl)propyl]-1H-imidazoles, new imidazoles with potent activity against Candida albicans and dermatophytes. Synthesis, structure-activity relationship, and molecular modeling studies” (J Med Chem, 2008).
Values after ≈ are worked out from the molar mass of the structure shown.

Tests used:
[1] = Cytotoxicity against human U937 cells assessed as reduction of cell viability after 24 hrs by MTT assay; format: cell-based, U-937
In short: (§1)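 U937 and K562 cells, from ATCC, plated at 5 × 10^4/mL in phenol-red-free RPMI-1640 with 20% FBS and penicillin/streptomycin. Compounds added 2 h later at 25–100 µg/mL, then 24 h at 37 °C. MTT at 1 mg/mL for 3 h, formazan dissolved in isopropanol with 0.1 N HCl, absorbance read at 570 nm. CC50 is the concentration reducing viability by 50% versus the drug-free control.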

[2] = Cytotoxicity against human K562 cells after assessed as reduction of cell viability 24 hrs by MTT assay; format: cell-based; in short: as §1
Candida parapsilosis = assay: Antifungal activity against Candida parapsilosis ATCC 22019 at 35 degC after 48 hrs by broth microdilution test; format: functional; details: Lodderomyces parapsilosis, ATCC 22019, 48 h; for MFC: read-out: MFC; for MIC: read-out: MIC
In short: (§2)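 Broth microdilution per NCCLS M27-A2. Stocks in 100% DMSO, diluted in RPMI 1640 with 0.165 M MOPS at pH 7.0; final range 0.25–128 µg/mL. Inoculum 1000–5000 cells/mL from SDA subcultures. […] C. parapsilosis ATCC22019 served as QC strain.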

Arthrodermataceae [3] = assay: Antifungal activity against dermatophytes at 28 degC after 48 to 96 hrs by broth microdilution test
Candida albicans [4] = assay: Antifungal activity against Candida albicans ATCC 10261 at 35 degC after 48 hrs by broth microdilution test; format: functional; details: Candida albicans, ATCC 10261, 48 h; for MIC: read-out: MIC; for MIC50: read-out: MIC50; for MIC90: read-out: MIC90; in short: as §2
Arthrodermataceae [5] = assay: Antifungal activity against dermatophytes at 28 degC after 5 days by broth microdilution test; details: for MFC: Arthrodermataceae
Candida albicans [6] = assay: Antifungal activity against Candida albicans ATCC 10261 at 35 degC after 48 to 96 hrs by broth microdilution test; format: functional; details: for MFC: Candida albicans, ATCC 10261, read-out: MFC
In short: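 Minimal fungicidal concentration for Candida. […] MFC is the lowest concentration allowing fewer than two colonies (99% killing).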

Arthrodermataceae [7] = assay: Antifungal activity against dermatophytes at 28 degC after 7 days by broth microdilution test; format: functional; details: 168 h
In short: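 Ten clinical isolates (two M. canis, five M. gypseum, three T. mentagrophytes) tested by NCCLS M38-A broth microdilution in MOPS-buffered RPMI 1640, pH 7.0, over 0.25–128 µg/mL. Conidial/hyphal suspension from PDA slants (28 °C, 7 days) adjusted to 65–70% transmittance at OD530, then diluted 1:50.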

SMILES: Cc1ccc(C(CCn2ccnc2)Oc2cc(Cl)cc(Cl)c2)cc1 (centres undefined)
- CC50 at 24 h [1]: 160 µM
- CC50 at 24 h [2]: 98 µM
- MFC (Candida parapsilosis): 8 µg/mL (≈ 22.1 µM)
- MIC (Candida parapsilosis): 1 µg/mL (≈ 2.77 µM)
- MFC50 (Arthrodermataceae [3]): 16 µg/mL (≈ 44.3 µM)
- MIC (Candida albicans [4]): 11.9 µg/mL (≈ 32.9 µM)
- MIC50 (Candida albicans [4]): 16 µg/mL (≈ 44.3 µM)
- MIC90 (Candida albicans [4]): 16 µg/mL (≈ 44.3 µM)
- MFC90 (Arthrodermataceae [5]): 16 µg/mL (≈ 44.3 µM)
- MFC (Arthrodermataceae [5]): 14.4 µg/mL (≈ 39.9 µM)
- MFC50 (Candida albicans [6]): 16 µg/mL (≈ 44.3 µM)
- MFC90 (Candida albicans [6]): 64 µg/mL (≈ 177 µM)
- MFC (Candida albicans [6]): 34.6 µg/mL (≈ 95.8 µM)
- MIC (Arthrodermataceae [7]): 5.6 µg/mL (≈ 15.5 µM)
- MIC50 (Arthrodermataceae [7]): 4 µg/mL (≈ 11.1 µM)
- MIC90 (Arthrodermataceae [7]): 8 µg/mL (≈ 22.1 µM)

SMILES: CCc1ccc(OC(CCn2ccnc2)c2ccc(C)cc2)cc1 (centres undefined)
- CC50 at 24 h [1]: 152 µM
- CC50 at 24 h [2]: 136 µM
- MFC (Candida parapsilosis): 8 µg/mL (≈ 25 µM)
- MIC (Candida parapsilosis): 4 µg/mL (≈ 12.5 µM)
- MIC (Candida albicans [4]): 8.7 µg/mL (≈ 27.2 µM)
- MIC50 (Candida albicans [4]): 4 µg/mL (≈ 12.5 µM)
- MIC90 (Candida albicans [4]): 16 µg/mL (≈ 49.9 µM)
- MFC50 (Candida albicans [6]): 32 µg/mL (≈ 99.9 µM)
- MFC90 (Candida albicans [6]): 32 µg/mL (≈ 99.9 µM)
- MFC (Candida albicans [6]): 28 µg/mL (≈ 87.4 µM)

SMILES: CC(C)c1ccc(OC(CCn2ccnc2)c2ccc(Cl)cc2)cc1 (centres undefined)
- CC50 at 24 h [1]: 208 µM
- CC50 at 24 h [2]: 138 µM
- MFC (Candida parapsilosis): 32 µg/mL (≈ 90.2 µM)
- MIC (Candida parapsilosis): 8 µg/mL (≈ 22.5 µM)
- MIC (Candida albicans [4]): 18.5 µg/mL (≈ 52.1 µM)
- MIC50 (Candida albicans [4]): 8 µg/mL (≈ 22.5 µM)
- MIC90 (Candida albicans [4]): 32 µg/mL (≈ 90.2 µM)
- MFC50 (Candida albicans [6]): 32 µg/mL (≈ 90.2 µM)
- MFC90 (Candida albicans [6]): 32 µg/mL (≈ 90.2 µM)
- MFC (Candida albicans [6]): 25.5 µg/mL (≈ 71.9 µM)

SMILES: Cc1ccc(OC(Cn2ccnc2)c2ccc(Cl)cc2)cc1 (centres undefined)
- CC50 at 24 h [1]: 150 µM
- CC50 at 24 h [2]: 99 µM
- MIC (Candida parapsilosis): 4 µg/mL (≈ 12.8 µM)
- MIC (Candida albicans [4]): 22.3 µg/mL (≈ 71.3 µM)
- MIC50 (Candida albicans [4]): 16 µg/mL (≈ 51.2 µM)
- MIC90 (Candida albicans [4]): 32 µg/mL (≈ 102 µM)
- MFC (Candida albicans [6]): 32 µg/mL (≈ 102 µM)

SMILES: Clc1ccc(C(CCn2ccnc2)Oc2cc(Cl)cc(Cl)c2)cc1 (centres undefined)
- CC50 at 24 h [1]: 180 µM
- CC50 at 24 h [2]: 135 µM
- MFC (Candida parapsilosis): 4 µg/mL (≈ 10.5 µM)
- MIC (Candida parapsilosis): 1 µg/mL (≈ 2.62 µM)
- MFC50 (Arthrodermataceae [3]): 8 µg/mL (≈ 21 µM)
- MIC (Candida albicans [4]): 7.7 µg/mL (≈ 20.2 µM)
- MIC50 (Candida albicans [4]): 8 µg/mL (≈ 21 µM)
- MIC90 (Candida albicans [4]): 16 µg/mL (≈ 41.9 µM)
- MFC90 (Arthrodermataceae [5]): 16 µg/mL (≈ 41.9 µM)
- MFC (Arthrodermataceae [5]): 10 µg/mL (≈ 26.2 µM)
- MFC50 (Candida albicans [6]): 16 µg/mL (≈ 41.9 µM)
- MFC90 (Candida albicans [6]): 16 µg/mL (≈ 41.9 µM)
- MFC (Candida albicans [6]): 16.5 µg/mL (≈ 43.2 µM)
- MIC (Arthrodermataceae [7]): 5 µg/mL (≈ 13.1 µM)
- MIC50 (Arthrodermataceae [7]): 4 µg/mL (≈ 10.5 µM)
- MIC90 (Arthrodermataceae [7]): 8 µg/mL (≈ 21 µM)

SMILES: Cc1ccc(C(CCn2ccnc2)Oc2ccc(C)cc2Cl)cc1 (centres undefined)
- CC50 at 24 h [1]: 151 µM
- CC50 at 24 h [2]: 123 µM
- MFC (Candida parapsilosis): 8 µg/mL (≈ 23.5 µM)
- MIC (Candida parapsilosis): 4 µg/mL (≈ 11.7 µM)
- MIC (Candida albicans [4]): 6.5 µg/mL (≈ 19.1 µM)
- MIC50 (Candida albicans [4]): 8 µg/mL (≈ 23.5 µM)
- MIC90 (Candida albicans [4]): 8 µg/mL (≈ 23.5 µM)
- MFC50 (Candida albicans [6]): 32 µg/mL (≈ 93.9 µM)
- MFC90 (Candida albicans [6]): 32 µg/mL (≈ 93.9 µM)
- MFC (Candida albicans [6]): 24 µg/mL (≈ 70.4 µM)

SMILES: c1ccc(OC(CCn2ccnc2)c2ccccc2)cc1 (centres undefined)
- CC50 at 24 h [1]: 201 µM
- CC50 at 24 h [2]: 220 µM
- MFC (Candida parapsilosis): 32 µg/mL (≈ 115 µM)
- MIC (Candida parapsilosis): 16 µg/mL (≈ 57.5 µM)
- MFC50 (Arthrodermataceae [3]): 64 µg/mL (≈ 230 µM)
- MIC (Candida albicans [4]): 62.7 µg/mL (≈ 225 µM)
- MIC50 (Candida albicans [4]): 32 µg/mL (≈ 115 µM)
- MIC90 (Candida albicans [4]): 128 µg/mL (≈ 460 µM)
- MFC90 (Arthrodermataceae [5]): 64 µg/mL (≈ 230 µM)
- MFC (Arthrodermataceae [5]): 56.5 µg/mL (≈ 203 µM)
- MFC50 (Candida albicans [6]): 64 µg/mL (≈ 230 µM)
- MFC90 (Candida albicans [6]): 128 µg/mL (≈ 460 µM)
- MFC (Candida albicans [6]): 83.2 µg/mL (≈ 299 µM)
- MIC (Arthrodermataceae [7]): 24.1 µg/mL (≈ 86.6 µM)
- MIC50 (Arthrodermataceae [7]): 16 µg/mL (≈ 57.5 µM)
- MIC90 (Arthrodermataceae [7]): 32 µg/mL (≈ 115 µM)

SMILES: Fc1ccc(C(CCn2ccnc2)Oc2c(Cl)cccc2Cl)cc1 (centres undefined)
- MFC (Candida parapsilosis): 32 µg/mL (≈ 87.6 µM)
- MIC (Candida parapsilosis): 4 µg/mL (≈ 11 µM)
- MFC50 (Arthrodermataceae [3]): 16 µg/mL (≈ 43.8 µM)
- MIC (Candida albicans [4]): 36.1 µg/mL (≈ 98.8 µM)
- MIC50 (Candida albicans [4]): 8 µg/mL (≈ 21.9 µM)
- MIC90 (Candida albicans [4]): 64 µg/mL (≈ 175 µM)
- MFC90 (Arthrodermataceae [5]): 16 µg/mL (≈ 43.8 µM)
- MFC (Arthrodermataceae [5]): 15 µg/mL (≈ 41.1 µM)
- MFC50 (Candida albicans [6]): 32 µg/mL (≈ 87.6 µM)
- MFC90 (Candida albicans [6]): 128 µg/mL (≈ 350 µM)
- MFC (Candida albicans [6]): 78.9 µg/mL (≈ 216 µM)
- MIC (Arthrodermataceae [7]): 6.4 µg/mL (≈ 17.5 µM)
- MIC50 (Arthrodermataceae [7]): 8 µg/mL (≈ 21.9 µM)
- MIC90 (Arthrodermataceae [7]): 8 µg/mL (≈ 21.9 µM)
